Results from article PMC11077555 (Chemical Science, 2024).
Where “and” joins values, the source holds several entries; their conditions need not be identical. Equal entries are not always repeated.

How the values were obtained:
[1] = target: human recombinant PSMA (Homo sapiens, UniProt Q04609); test: Fluorescence polarization; format: binding
[2] = target: human recombinant GCPIII (Homo sapiens, UniProt Q9Y3Q0); test: Fluorescence polarization; format: binding; settings: for Kd: KD,GCPIII; for Kd / affinity against GCPIII (in words): off-DNA FP; for fold selectivity (fold higher dissociation constant towards GCPIII): compared to the original HIT3
[3] = tested on: HT1080.hPSMA cells; test: Flow cytometry on HT1080.hPSMA cells; format: cell-based, human; settings: HT1080.hPSMA vs HT1080.wt; fluorescein-labelled compounds 50-250 nM
Procedure, shortened: (§1)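 Fluorescein-conjugated test compounds were incubated with PSMA-positive cells (HT1080.hPSMA, LNCaP), with PSMA-negative HT1080.wt cells as reference. Cell-bound fluorescence was measured by flow cytometry to assess recognition of PSMA in a native cellular environment.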

[4] = tested on: LNCaP cells; test: Flow cytometry on LNCaP cells; format: cell-based; settings: HT1080.wt as reference
Procedure, shortened: as §1

[5] = tested on: PSMA; settings: read-out: IC50,PSMA; cited from earlier work
[6] = tested on: HT1080.hPSMA tumors; test: Quantitative in vivo biodistribution in tumor-bearing mice; parameters: species or system BALB/c nude mice; settings: 2 h after i.v., n = 3
[7] = in combination with best standard of care; cited from earlier work

human recombinant PSMA, sequence (Q04609 whole entry): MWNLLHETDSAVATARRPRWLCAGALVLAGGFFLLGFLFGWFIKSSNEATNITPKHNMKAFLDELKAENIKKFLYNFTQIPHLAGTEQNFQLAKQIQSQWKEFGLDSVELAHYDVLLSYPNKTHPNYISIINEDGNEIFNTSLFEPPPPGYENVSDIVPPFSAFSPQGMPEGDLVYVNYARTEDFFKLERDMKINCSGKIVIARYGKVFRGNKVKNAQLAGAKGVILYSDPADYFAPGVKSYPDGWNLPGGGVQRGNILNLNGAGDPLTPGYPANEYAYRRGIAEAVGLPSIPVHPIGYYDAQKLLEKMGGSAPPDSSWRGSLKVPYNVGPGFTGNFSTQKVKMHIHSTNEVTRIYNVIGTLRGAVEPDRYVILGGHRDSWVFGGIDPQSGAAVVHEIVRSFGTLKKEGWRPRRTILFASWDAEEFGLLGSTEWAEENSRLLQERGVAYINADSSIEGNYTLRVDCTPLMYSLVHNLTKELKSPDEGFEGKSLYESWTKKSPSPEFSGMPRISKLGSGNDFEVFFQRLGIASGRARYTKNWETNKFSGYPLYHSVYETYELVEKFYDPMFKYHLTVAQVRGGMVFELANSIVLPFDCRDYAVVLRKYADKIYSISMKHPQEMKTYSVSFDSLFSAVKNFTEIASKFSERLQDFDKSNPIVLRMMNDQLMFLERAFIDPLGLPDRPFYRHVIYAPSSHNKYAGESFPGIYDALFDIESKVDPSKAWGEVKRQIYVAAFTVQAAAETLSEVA
human recombinant GCPIII, sequence (Q9Y3Q0 whole entry): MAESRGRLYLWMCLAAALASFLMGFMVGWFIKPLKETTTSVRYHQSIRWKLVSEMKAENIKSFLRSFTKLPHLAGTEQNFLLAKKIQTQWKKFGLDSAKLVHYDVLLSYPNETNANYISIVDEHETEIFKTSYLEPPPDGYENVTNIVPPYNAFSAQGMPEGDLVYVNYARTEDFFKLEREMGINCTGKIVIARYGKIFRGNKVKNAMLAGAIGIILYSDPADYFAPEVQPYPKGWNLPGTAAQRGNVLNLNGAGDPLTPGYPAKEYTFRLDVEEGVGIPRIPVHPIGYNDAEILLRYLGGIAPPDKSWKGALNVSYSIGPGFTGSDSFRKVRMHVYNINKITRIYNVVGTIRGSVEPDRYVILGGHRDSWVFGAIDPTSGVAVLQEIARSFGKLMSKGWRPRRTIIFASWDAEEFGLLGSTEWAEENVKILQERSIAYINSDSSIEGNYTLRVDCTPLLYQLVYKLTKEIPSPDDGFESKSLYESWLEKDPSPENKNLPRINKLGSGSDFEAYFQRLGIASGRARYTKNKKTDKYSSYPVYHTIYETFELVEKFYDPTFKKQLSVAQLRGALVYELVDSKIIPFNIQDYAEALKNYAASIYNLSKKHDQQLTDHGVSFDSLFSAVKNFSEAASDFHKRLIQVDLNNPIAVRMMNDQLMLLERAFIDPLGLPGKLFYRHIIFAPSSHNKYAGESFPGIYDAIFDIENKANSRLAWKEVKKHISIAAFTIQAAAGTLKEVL

In the case of N#Cc1cccc(C[C@H](NC(=O)c2nn(-c3ccccc3)c(=O)[nH]c2=O)C(=O)N[C@@H](Cc2ccc(CP(=O)(O)O)cc2)C(=O)N[C@@H](CCCCNC(=S)Nc2ccc3c(c2)C(=O)OC32c3ccc(O)cc3Oc3cc(O)ccc32)C(=O)O)c1 [Compound 1], the Kd [1] is reported as 260 ± 5 nM and the Kd [2] is reported as 600 ± 3 nM.

With O=C(O)CNC(=O)c1cc(CNC(=O)c2ccc(CNC(=O)[C@H]3C[C@H](NC(=O)CCNS(=O)(=O)c4ccc5ccccc5c4)CN3C(=O)c3nn(-c4ccccc4)c(=O)[nH]c3=O)cc2)cc(OCC(=O)N[C@@H](CCCCNC(=S)Nc2ccc3c(c2)C(=O)OC32c3ccc(O)cc3Oc3cc(O)ccc32)C(=O)O)c1 [Compound 5] the “affinity against GCPIII (in words)” value [2] was “no measurable affinity was detected”.

In the case of O=C(CCNS(=O)(=O)c1ccc2ccccc2c1)N[C@H]1C[C@H](C(=O)N[C@@H](CCCCNC(=S)Nc2ccc3c(c2)C(=O)OC32c3ccc(O)cc3Oc3cc(O)ccc32)C(=O)O)N(C(=O)c2nn(-c3ccccc3)c(=O)[nH]c2=O)C1 [Compound 6], the “affinity against GCPIII (in words)” value [2] is reported as “no measurable affinity was detected”.

With O=C(O)CNC(=O)c1cc(CNC(=O)c2ccc(CNC(=O)[C@H]3C[C@H](NC(=O)CCNS(=O)(=O)c4ccc5ccccc5c4)CN3C(=O)c3nn(-c4ccccc4)c(=O)[nH]c3=O)cc2)cc(OCC(=O)NCCOCCOCCNC(=S)Nc2ccc3c(c2)C(=O)OC32c3ccc(O)cc3Oc3cc(O)ccc32)c1 [Compound 7] the “affinity against GCPIII (in words)” value [2] was “no measurable affinity was detected”.

With O=C(CCNS(=O)(=O)c1ccc2ccccc2c1)N[C@H]1C[C@H](C(=O)NCCOCCOCCNC(=S)Nc2ccc3c(c2)C(=O)OC32c3ccc(O)cc3Oc3cc(O)ccc32)N(C(=O)c2nn(-c3ccccc3)c(=O)[nH]c2=O)C1 [Compound 8, (2R,4S) -N-(2-(2-(2-(3-(3',6'-dihydroxy-3-oxo-3H-spiro[isobenzofuran-1,9'-xanthen]-5-yl)thioureido)ethoxy)ethoxy)ethyl)-1-(3,5-dioxo-2-phenyl-2,3,4,5-tetrahydro-1,2,4-triazine-6-carbonyl)-4-(3-(naphthalene-2-sulfonamido)propanamido)pyrrolidine-2-carboxamide] the Kd [1] was over 10000 nM and the “affinity against GCPIII (in words)” value [2] was “no measurable affinity was detected”.

For C#CC[C@H](NC(=O)[C@@H]1C[C@@H](C2CCCCC2)CN1C(=O)CSC1CCN(C(=O)CC[C@H](NC(=O)N[C@@H](CCC(=O)O)C(=O)O)C(=O)O)CC1)C(=O)NCCOCCOCCNC(=S)Nc1ccc2c(c1)C(=O)OC21c2ccc(O)cc2Oc2cc(O)ccc21 [Compound 9], the Kd [1] was 0.9 ± 0.5 nM and the “fold selectivity (fold higher dissociation constant towards GCPIII)” value [2] was about 40 fold.

For C#CC[C@@H](NC(=O)[C@@H]1C[C@@H](C2CCCCC2)CN1C(=O)CSC1CCN(C(=O)CC[C@H](NC(=O)N[C@@H](CCC(=O)O)C(=O)O)C(=O)O)CC1)C(=O)NCCOCCOCCNC(=S)Nc1ccc2c(c1)C(=O)OC21c2ccc(O)cc2Oc2cc(O)ccc21 [Compound 10], the Kd [1] was 1.3 ± 0.7 nM and the “fold selectivity (fold higher dissociation constant towards GCPIII)” value [2] was about 40 fold.

With O=C(O)CC[C@H](NC(=O)N[C@@H](CCC(=O)NCCOCCOCCNC(=S)Nc1ccc2c(c1)C(=O)OC21c2ccc(O)cc2Oc2cc(O)ccc21)C(=O)O)C(=O)O [Compound 12] the “binding to PSMA on cells, fluorescence shift by flow cytometry” value [3] was “avidly bound to PSMA” and the “binding to PSMA on cells, fluorescence shift by flow cytometry” value [4] was “avidly bound to PSMA”.

In the case of O=C(CCNS(=O)(=O)c1ccc2ccccc2c1)N[C@H]1C[C@H](C(=O)O)N(C(=O)c2nn(-c3ccccc3)c(=O)[nH]c2=O)C1 [HIT2], the “binding to PSMA on cells, fluorescence shift by flow cytometry” value [3] is reported as “not able to interact with PSMA on tumor cells”.

In the case of O=C(O)CC[C@H](NC(=O)N[C@@H](CCC(=O)O)C(=O)O)C(=O)O [HIT3, (2S,2′S)-2,2′-(carbonyldiimino)dipentanedioic acid, reference compound], the Kd [1] is listed as 1 nM, the Kd [2] is listed as 1.2 nM and 1 nM and the IC50 [5] is listed as 47 nM.

For O=C([O-])CN1CCN(CC(=O)[O-])CCN(CC(=O)NCC2CCC(C(=O)N[C@@H](Cc3ccc4ccccc4c3)C(=O)NCCCC[C@H](NC(=O)N[C@@H](CCC(=O)O)C(=O)O)C(=O)O)CC2)CCN(CC(=O)[O-])CC1.[177Lu+3] (stereo partly shown) [Pluvicto™], the “Tumor (HT1080.hPSMA) uptake” value ([6]; 18: 1 nmol/mouse, Pluvicto 0.5 nmol/mouse, 1 MBq) was 32.4 %ID/g, the Kidney uptake [6] was 2.16 %ID/g and the “Tumor-to-organ ratio, Blood (T : B)” value [6] was 2079. The overall response rate [7] was 30% and the overall survival [7] was 15.3 months.
